# Assay results pooled from the literature.
# Action: agonist
# ADRB2: Beta-2 adrenergic receptor (ADRB2, Homo sapiens, UniProt P07550)
# CNR2: Cannabinoid receptor 2 (CNR2, Homo sapiens, UniProt P34972)
# MC5R: Melanocortin receptor 5 (MC5R, Homo sapiens, UniProt P33032)
# AHR: Aryl hydrocarbon receptor (AHR, Homo sapiens, UniProt P35869)
SMILES,target,assay,EC50
COc1ccc(CNC(=S)NC(C)(C)C)cc1,ADRB2,"calcium signal, fluorescence",1900 nM
CC1CCN(C(NC(=O)c2ccc(C(C)(C)C)cc2)C(Cl)(Cl)Cl)CC1 (stereo not drawn),CNR2,"cAMP, TR-FRET",50.1 nM
CCOC(=O)[C@](CC)(CCCS(=O)(=O)CCOCCOCCNC(=O)OC(C)(C)C)NC(=O)c1ccc(C2CC2)c(Cc2ccc(F)cc2)n1,CNR2,cAMP,17 nM
O=c1ccn([C@@H]2O[C@H](COP(=O)(O)OP(=O)(O)O)[C@@H](O)[C@H]2O)c(=O)[nH]1,"P2Y purinoceptor 6 (P2RY6, Homo sapiens, UniProt Q15077)",inositol phosphate,295 nM
CSCC[C@H](NC(=O)[C@@H](NC(=O)[C@@H](N)Cc1ccc(O)cc1)C(C)C)C(=O)NCC(=O)N[C@@H](Cc1c[nH]cn1)C(=O)N[C@@H](Cc1ccccc1)C(=O)N[C@@H](CCCNC(=N)N)C(=O)N[C@@H](Cc1c[nH]c2ccccc12)C(=O)O,MC5R,reporter gene,23900 nM
Cc1ccc(-n2c(C)ccc2C)c2c1CC(C)(C)O2,ADRB2,"calcium signal, fluorescence",65000 nM
CC(C)OC(=O)c1cccc(C(=O)c2c[nH]c3ccccc23)n1,AHR,"reporter gene, luciferase",> 10000 nM
c1ccc(Nc2nc3ccccc3nc2Nc2ccccc2)cc1,CNR2,"cAMP, TR-FRET",25.1 nM
COC(=O)c1ccccc1C(=O)c1c[nH]c2ccccc12,AHR,"reporter gene, luciferase",> 10000 nM
N=C(N)NCCC[C@H](NC(=O)[C@H](Cc1ccccc1)NC(=O)[C@@H](N)Cc1cnc[nH]1)C(=O)N[C@@H](Cc1c[nH]c2ccccc12)C(=O)O,MC5R,reporter gene,> 100000 nM
COC(=O)c1cccc(C(=O)c2c[nH]c3ccc(Cl)cc23)n1,AHR,"reporter gene, luciferase",32 nM
CSCC[C@H](NC(=O)[C@@H](NC(=O)[C@@H](N)Cc1ccc(O)cc1)C(C)C)C(=O)NCC(=O)N[C@@H](Cc1c[nH]cn1)C(=O)N[C@@H](Cc1ccccc1)C(=O)N[C@@H](CCCNC(=N)N)C(=O)N[C@@H](Cc1c[nH]c2ccccc12)C(=O)N[C@@H](CC(=O)O)C(=O)N[C@@H](CCCNC(=N)N)C(=O)O,MC5R,reporter gene,7360 nM
